Measurements as given in ChEMBL document CHEMBL3425456, “Boronic acid-containing CXCR1/2 antagonists: Optimization of metabolic stability, in vivo evaluation, and a proposed receptor binding model” (Bioorg Med Chem Lett, 2015).
One block for each compound: values may come before it. Calls of active or inactive are those of the source. No cut-off for these calls is given here.

Tests used:
[1] = molecular target: T1, Interleukin-8 receptors, CXCR1/CXCR2 (Homo sapiens, UniProt P25025+P25024); experiment: Antagonist activity at CXCR1/CXCR2 in human PMN cells assessed as inhibition of GROalpha-mediated intracellular calcium release; format: functional, cell-based
T1 sequence (P25025 whole entry): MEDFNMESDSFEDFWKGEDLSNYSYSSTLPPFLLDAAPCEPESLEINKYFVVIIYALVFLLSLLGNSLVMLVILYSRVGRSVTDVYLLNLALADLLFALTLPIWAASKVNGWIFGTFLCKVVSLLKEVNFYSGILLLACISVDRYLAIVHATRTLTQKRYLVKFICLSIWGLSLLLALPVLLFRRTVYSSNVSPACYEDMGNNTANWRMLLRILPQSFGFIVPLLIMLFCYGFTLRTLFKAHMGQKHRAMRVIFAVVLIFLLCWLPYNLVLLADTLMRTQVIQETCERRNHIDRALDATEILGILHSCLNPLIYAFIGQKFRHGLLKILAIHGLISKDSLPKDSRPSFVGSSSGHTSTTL
T1 sequence (P25024 whole entry): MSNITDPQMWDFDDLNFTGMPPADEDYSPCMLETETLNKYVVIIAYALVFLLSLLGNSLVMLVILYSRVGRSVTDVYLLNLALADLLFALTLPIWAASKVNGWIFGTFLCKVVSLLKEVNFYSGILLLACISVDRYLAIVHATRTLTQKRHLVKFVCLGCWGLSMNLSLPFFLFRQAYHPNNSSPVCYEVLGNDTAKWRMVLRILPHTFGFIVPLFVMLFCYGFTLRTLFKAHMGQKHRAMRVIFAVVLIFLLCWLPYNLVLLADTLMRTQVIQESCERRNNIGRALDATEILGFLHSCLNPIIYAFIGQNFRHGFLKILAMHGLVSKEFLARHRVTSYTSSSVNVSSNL

Rattus norvegicus [2] = experiment: AUC in rat at 1 mg/kg, po by LC-MS/MS analysis; format: ADME, organism-based, Plasma; set-up: dose 1 mg/kg, route oral; settings: in vivo, BLD = below limit of detection
Procedure, shortened: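 Rats were dosed at 1 mg/kg by oral gavage. Plasma levels were measured by LC-MS/MS against a concurrently run calibration curve of compound spiked into rat plasma.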

Rattus norvegicus [3] = experiment: AUC in rat at 1 mg/kg, iv by LC-MS/MS analysis; format: ADME, organism-based, Plasma; set-up: dose 1 mg/kg, route intravenous; settings: in vivo
Procedure, shortened: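 Rats were dosed intravenously at 1 mg/kg. Plasma levels were measured by LC-MS/MS against a calibration curve of compound spiked into rat plasma and run alongside the samples. AUC was taken from the plasma concentration vs. time curve.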

Liver microsome = experiment: Metabolic stability in rat liver microsomes assessed as compound remaining at 1 uM after 60 mins by LC-MS analysis; format: ADME; settings: 1 h
Procedure, shortened: (§1)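 Compound at 1 µM was incubated with rat or monkey liver microsomes for 60 min at 37°C. Samples taken at 0 and 60 min were analysed by LC-MS for % parent remaining.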

[4] = molecular target: T2, C-X-C chemokine receptor type 2 (Homo sapiens, UniProt P25025); experiment: Inhibition of CXCR2 (unknown origin) expressed in PathHunter celline by beta-arrestin assay
T2 sequence (P25025 whole entry): T1 sequence (P25025 whole entry)

[5] = molecular target: T3, C-X-C chemokine receptor type 1 (Homo sapiens, UniProt P25024); experiment: Inhibition of CXCR1 (unknown origin) transfected with RBL cells; format: cell-based
T3 sequence (P25024 whole entry): T1 sequence (P25024 whole entry)

[6] = molecular target: T2, C-X-C chemokine receptor type 2; experiment: Inhibition of CXCR2 (unknown origin) transfected with RBL cells; format: cell-based
Procedure, shortened: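 RBL cells stably transfected with CXCR2 were used to measure antagonist activity at the receptor.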

[7] = Metabolic stability in monkey liver microsomes assessed as compound remaining at 1 uM after 60 mins by LC-MS analysis; format: ADME, Macaca mulatta; settings: rhesus monkey, 1 h; procedure, shortened: as §1
Rattus norvegicus [8] = experiment: Inhibition of lung leakage in ozone Sprague-Dawley rat model of pulmonary inflammation at 1 mg/kg, iv after 24 hrs; format: functional, organism-based; set-up: dose 1 mg/kg
Procedure, shortened: (§2)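 Sprague-Dawley rats, n = 4 per group, were dosed iv at 1 mg/kg (or vehicle) at t = 0, 5 and 9 h. They were exposed to air or 1 ppm ozone for 4 h and sacrificed at 24 h for bronchoalveolar lavage. BALF cells were Wright-Giemsa stained and counted (PMNs, macrophages). BALF protein was measured by Bradford assay as lung leakage.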

Rattus norvegicus [9] = experiment: Inhibition of neutrophil influx in ozone Sprague-Dawley rat model of pulmonary inflammation assessed as decrease in PMN influx into lungs at 1 mg/kg, iv after 24 hrs; format: functional, organism-based; set-up: dose 1 mg/kg; procedure, shortened: as §2
Rattus norvegicus [10] = experiment: Inhibition of macrophage influx in ozone Sprague-Dawley rat model of pulmonary inflammation at 1 mg/kg, iv after 24 hrs; format: functional, organism-based; set-up: dose 1 mg/kg; procedure, shortened: as §2

IC50 [1]: 90 nM
SMILES: O=C(Nc1ccc(F)cc1)c1ccc(SCc2ccc(B(O)O)cc2)nc1

AUC (Rattus norvegicus [2]): BLD
AUC (Rattus norvegicus [3]): 0.39 µM·h
Stability (Liver microsome): 37%
IC50 [1]: 38 nM
IC50 [4]: 730 nM
IC50 [5]: 903 nM
IC50 [6]: 356 nM
Stability [7]: 25%
SMILES: O=C(Nc1ccc(F)cc1)c1ccc(SCc2ccccc2B(O)O)nc1

IC50 [1]: 52 nM
SMILES: O=C(Nc1ccc(F)cc1)c1ccc(SCc2cc(F)ccc2B(O)O)nc1

IC50 [1]: 1220 nM
SMILES: O=C(Nc1ccc(F)cc1)c1ccc(SCc2cccc(B(O)O)c2)nc1

IC50 [1]: 80 nM
SMILES: COc1ccc(B(O)O)c(CSc2ccc(C(=O)Nc3ccc(F)cc3)cn2)c1

Further lines, the compound ahead of its results:

SMILES: O=C(Nc1ccc(F)cc1)c1ccc(SCCc2ccccc2B(O)O)nc1
IC50 [1]: 387 nM

SMILES: COc1cc(CSc2ccc(C(=O)Nc3ccc(F)cc3)cn2)c(B(O)O)cc1OC
IC50 [1]: > 10000 nM

SMILES: O=C(Nc1ccc(F)cc1)c1ccc(SCCCCB(O)O)nc1
IC50 [1]: 689 nM

SMILES: O=C(Nc1ccc(F)cc1)c1ccc(SCc2cc3c(cc2B(O)O)OCO3)nc1
IC50 [1]: > 10000 nM

SMILES: O=C(Nc1ccc(F)cc1)c1ccc(SCc2cc(OC(F)(F)F)ccc2B(O)O)nc1
AUC (Rattus norvegicus [2]): BLD
AUC (Rattus norvegicus [3]): 5.4 µM·h
Stability (Liver microsome): 92%
inhibition (Rattus norvegicus [8]): Active
inhibition (Rattus norvegicus [9]): Active
Stability [7]: 95%
inhibition (Rattus norvegicus [10]): Active
